The EternaBench riboswitch data

Tested on: MS2 coat protein
Test: apparent Kd, MS2 coat protein; higher = weaker binding; RNA-MaP array; FMN 200 µM where present
How it was run: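 Stalled E. coli RNA polymerase transcribed the designs on Illumina sequencing-chip clusters. SNAP-549-labelled MS2 coat protein was titrated from 0.7 or 1.5 nM, doubling to 3 µM, without and then with constant ligand, in 100 mM Tris-HCl pH 7.5, 80 mM KCl, 4 mM MgCl2, BSA, DTT, yeast tRNA and Tween-20. Per-cluster binding curves were fitted to green signal normalised to red-channel RNA signal and control-cluster median Fmax. The apparent Kd is the median of the filtered fits.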

[1] = designed as: OFF switch for flavin mononucleotide, no ligand
[2] = ligand present: flavin mononucleotide, designed as: OFF switch for flavin mononucleotide
[3] = designed as: ON switch for flavin mononucleotide, no ligand
[4] = ligand present: flavin mononucleotide, designed as: ON switch for flavin mononucleotide

Row | Sequence | apparent Kd [1] [nM] | apparent Kd [2] [nM] | apparent Kd [3] [nM] | apparent Kd [4] [nM]
1 | UGAACUUCAGAGAAGGUCGAACGGCAACGGUUCGAAGGAUAUCUGGAAACAUGAGGAUCACCCAUGUAACCGGGUGGAUGUCCU | 58.9 | 291 | – | –
2 | GGAUGACAAAGUCAUCCAUUACGAACAUGAGGAUCACCCAUGUAGGAUAUGCAACUCAAAGAGUUGCAGAAGGACAUGUGUCUU | 29.6 | 146 | – | –
3 | UGGUACAUGGGAGGAUAUGGAGUGAAGACAUGAGGAUCACCCAUGUUAUAAAUGCCGAGAGGCAACUAGAAGGCCCAUGUACCU | – | – | 77.7 | 14.3
4 | GCAAUAGCAUGAGGAUAUGCUGGAGUUUAGACAGCAGAAGGCAUGUCAUAAGACAUGAGGAUCACCCAUGUAAUUACAAUAGCA | – | – | 57.8 | 10.4
5 | GAUUUACAUGAGGAUCACCCAUGUGAGGAUAUGGAAUGGCUCAUUGUCUGAUUUCCUUCUAGAAGGCACAUCUU | 43.7 | 51 | – | –
6 | GGUACUCAAAGAGUACCAAUACGAACAUGAGGAUCACCCAUGUAGGAUAUGCUACUCAAAGAGUAGCAGAAGGACGUGUACCUU | 24.7 | 54 | – | –
7 | GGAGCACACAUUAACAUGAGGAUCACCCAUGUCAAAAGACAUGAGGAUAUGGAUACGAAAAGGAUCCAGAAGGCAUGGUGCUCC | – | – | 693 | 72.5
8 | UUUACAUGAGGAUCACCCAUGUUUAGAAAGAUUGGUUUAGGUGAGGAUAUACAUGAUAAUGAAUUGUAGAAGGCACUGGGUACA | – | – | 30.1 | 24
9 | GUGUACGGAGGAUAUAUGUGGUGAGCAUACGCUCAAGCUUCACAUGAGGAUCACCCAUGUAGAAGGCUGUGCAC | 210 | 150 | – | –
10 | GCAUGCUAUGUCAGGAUAUACCUCUGGAUACAUAGGUAGAAGGGACAUGAGGAUCACCCAUGUCCUCAUCAUGC | 12.4 | 23.8 | – | –
11 | AUACAAUUUCGAGGAUAUCGGUGAUAAAUAAUACGAGAAGGCGAUGAAAGAUAUAAUCCUAUUUACAUGAGGAUCACCCAUGUU | – | – | 34.8 | 31.1
12 | GUAGAACAUGAGGAUCACCCAUGUGAAGACGCAUGAGGAUAUAUCCGUACCUAGCAUACGAUAGAAGGCAUGAUAC | – | – | 113 | 49.7
13 | CAGCGGCAAGGAUAUACAUGAGGAUCACCCAUGUGGUCCCGCUAUAGUAACUUAGCUUGUAGAAGGUGCAGCUA | 36.5 | 218 | – | –
14 | UUAUAAAGUGUGAGGAUAUGCUGGUCCAUAGAUCAGCAGAAGGCACAUGAGGAUCACCCAUGUAAUAUAUUUUU | 28.8 | 133 | – | –
15 | UGGUUGUGUGUCAGGAUAUGGUCUGGUGUUUCGGGCUAGAAGGGACAUGAGGAUCACCCAUGUGGCUGGCGGGU | 262 | 439 | – | –
16 | UUUUAACAUGAGGAUCACCCAUGUGAGGAUAUCGAAAUUUAUAUUAAUAUUUAUUAUUCGAGAAGGCACAUUUU | 152 | 167 | – | –
17 | AGCAUGUUUACAUGAGGAUCACCCAUGUUUUUUAAGGAUAUCAGAAGGUACAUUUUGAGUUAGAGUAAGGAUAUGAUAUAUGCG | – | – | 11.9 | 8.82
18 | GGUGUCGUAUGAGGAUAUGGUCAGCUUUGCUGACCAGAAGGCAUGUCAAUAGACAUGAGGAUCACCCAUGUAGUAAAGACACCA | – | – | 441 | 43.4
19 | UGGUCAUGAUCAGGAUAUUAACAUGGGCUACAUUAAGAAGGGAUAGUGAGAUACGAACUGAACAUGAGGAUCACCCAUGUUGUU | – | – | 240 | 104
20 | AUUAUUUAUAGUUAUUGGUAUUUGACAGAAGGUGAAAGUGUCACAUGAGGAUCACCCAUGUUCUUCAAGGAUAUGUUGGUAUAC | – | – | 66.1 | 11.8
21 | GCUUGUGAAGGAUAUACUGGCGACAUGCGCUCAACACGCGCACAUGAGGAUCACCCAUGUAGAAGGUCAAACAU | 23.9 | 33 | – | –
22 | CCAAACUGAGGAUAUACAUGAGGAUCACCCAUGUGCCCGCGGUCAUAUGUAGCCUAGUGUAGAAGGCAGAAAAC | 75.5 | 25 | – | –
23 | GGGUUGCUACAAGGAUAUGAUGAAAGUGAGACAUCAGAAGGUGUAGUAUCACAUGAGGAUCACCCAUGUAGAACAACCCAAACC | – | – | 369 | 23
24 | UACAAUCUAUCUGAGGAUAUCAUGCAUUACACAUGAGGAUCACCCAUGUGCAGGAAAACUGCAUAUGAGAAGGCAGAUAGAUUGU | – | – | 561 | 23.8

Row | Sequence | apparent Kd [1] [nM] | apparent Kd [2] [nM] | apparent Kd [3] [nM] | apparent Kd [4] [nM]
25 | CAAACGUGAGGAUAUACAUGAGGAUCACCCAUGUGCUCCUCUAAACUGAAGAAGUAAUGUAGAAGGCACGUUUG | 39.2 | 17.7 | – | –
26 | GGUGCGUAUGUGAGGAUAUGCUGGUCCUUGGAUCAGCAGAAGGCACAUGAGGAUCACCCAUGUGGUGUCGUGCC | 114 | 20.8 | – | –
27 | UCGUACAUUCGAGGAUAUCGGUGAUUAAUAAUACGAGAAGGCGAUUUAAGGCAUAAAGCCUUAGACAUGAGGAUCACCCAUGUA | – | – | 107 | 70.5
28 | GGCUCUAGAGGAUAUACAAACUGAUCCUCAGAGCGCCGGCUACAUGAGGAUCACCCAUGUAGAAGGUUGGAGUC | 15.6 | 13.1 | – | –
29 | CUUUUGUGAGGAUAUCAGUAGUAAUAAAAUAAAAUUACUACUGAGAAGGCACAUGAGGAUCACCCAUGUUCCUC | 40 | 182 | – | –
30 | GUGGUGGGUUGAGGAUAUUGGUUGUCGUUGUCCCACAUGAGGAUCACCCAUGUGGGUUGUGGUUUUGAGAAGGUUGGUUGCUGG | – | – | 18.1 | 15.9
31 | AAUUAACAUGAGGAUCACCCAUGUGAGGAUAUGGUAUUAUUUGGACAGUUAUGAUCUACCAGAAGGCACAUAUA | 39 | 65.1 | – | –
32 | GUAUUUAUAUAAGGAUAUAAGUCUAGGACAUGAGGAUCACCCAUGUGUGUCUUAGAAGGUAUAUGGGUAAUACUGUUACAGUAA | – | – | 226 | 112
33 | AAACACGGACAUGAGGAUCACCCAUGUGGCGAUAGCCUUGGGAGAAGGUAUAAAUAAAAUAAUAAUUAGGAUAUUCAUACCGUG | – | – | 275 | 108
34 | AUUGAUAGCACAGGAUAUUGAGAUUUGAAUUGACAAGAAGGGUGUACAUGAGGAUCACCCAUGUAAUGGCUGCCUCGUUGAUUA | 57.8 | 132 | – | –
35 | UAAUCGUUGCAGAAGGUUAUUUUUUUAACAUUUCUCUUAACAUGAGGAUCACCCAUGUUUUUGAUGAAGGAUAUGCAACGGUAG | 6.67 | 5.51 | – | –
36 | ACAUGCAUAGCGAUAUGAUCGAGAGAUCAUGUCGCUAAAUUUAGAAGGACAUGAGGAUCACCCAUGUAGGAUAUGGGAGCAUGC | – | – | 87.9 | 17.1
37 | AGGAAGUCAGGAUAUGCUGCUCGUCACUUGCGUGAUGAGUAGCAGAAGGGACAUGAGGAUCACCCAUGUAAAAA | 52.6 | 57.9 | – | –
38 | GAUUAACAUGAGGAUCACCCAUGUGAGGAUAUGGACUGGCUCACUUUCCGAUUCGAGUCUAGAAGGCGCAUCUU | 32.8 | 35.2 | – | –
39 | AGUGGUUACACAGGAUAUCCUCGUUAUUAACUAGGAGAAGGGUGGACACCACACAUGAGGAUCACCCAUGUACCACGAUAAAGA | – | – | 209 | 42.4
40 | ACGCCCUGAGGAUAUCUUAUCCCGUACAUGAGGAUCACCCAUGUUCUCCUCCGGGCUCCGAGAGAAGGCAGGCCCA | 26.7 | 37 | – | –
41 | GUGGCACAUGAGGAUCACCCAUGUCAGGAUAUCGCGUGGUUUUUUGCGGCCGCGCGCGCGAGAAGGGACGUCUU | 39.2 | 38.1 | – | –
42 | CCAGAUAUGUAAGGAUAUAUAGUGGAAUACACUAUAGAAGGUAUGUGAGAACAUGAGGAUCACCCAUGUCAUUGGAUAUCUGGA | – | – | 37.1 | 39.3
43 | ACUAGAAGCGUGAGAUAUCACAUGAGGAUCACCCAUGUGACGCAGGAUAUAACAAUAUCAGAAGGUUAGAAGGGUGAGCACGCC | – | – | 101 | 52.9
44 | CACCCUGAUGUCAGGAUAUGCGCGUCGCGCCUCGAGCAGAAGGGACAUGAGGAUCACCCAUGUUGUCUCUUGGG | 48.9 | 98.7 | – | –
45 | CUUUUGUGAGGAUAUCAGUAGUAAUACAAUAGUAUUACUAUUGAGAAGGCACAUGAGGAUCACCCAUGUUCCUC | 39.4 | 156 | – | –
46 | GUCUCGAUGUAGAAGGCCGCGUCCGGCUCACGCGGAGGAUAUACAUGAGGAUCACCCAUGUGUCUGUGGCUAAUAUGGUACGGA | 41.8 | 234 | – | –
47 | GUCAGCUCGUGAGGAUAUACAUGUGCUGGAAACAGCAUUAUAUUUUUCACAUGAGGAUCACCCAUGUAGAAGGCACGAGCUGAU | 16.3 | 27 | – | –
48 | UGGUACUAGAGAGGAUAUGGGAAGAUACAUGAGGAUCACCCAUGUUUAAGAAUGCCGAGAGGCAACUAGAAGGCCCUAGUACCU | – | – | 490 | 31.5
